From ChEMBL document CHEMBL1828578, “Antimalarial activities of new guanidylimidazole and guanidylimidazoline derivatives” (J Med Chem, 2011)
≈ marks a conversion by molar mass, not a printed value. Calls of active or inactive are those of the source. The rule behind the calls is not given here.

How the values were obtained:
[1] = system: Plasmodium falciparum; assay: Antimalarial activity against […] of Plasmodium falciparum TM91C235 after for 3 days by microdilution technique; format: functional, organism-based; settings: TM91C235, 72 h
Procedure, shortened: (§1)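 P. falciparum clones were tested in vitro using a modified semiautomated microdilution technique.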

[2] = system: Plasmodium falciparum; assay: Antimalarial activity against sporozoites stage of Plasmodium falciparum D6 after 3 days by microdilution technique; format: functional, organism-based; settings: D6, 72 h, in the assay text read “blood stage” for “sporozoites stage”; procedure, shortened: as §1
[3] = Metabolic stability of the compound in rhesus monkey microsomes assessed as half life at 1 uM by LC-MS analysis; format: ADME, Macaca mulatta, Microsome
[4] = Metabolic stability of the compound in mouse liver microsomes assessed as half life at 1 uM by LC-MS analysis; format: ADME, Microsome
Procedure, shortened: (§2)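 Compound at 1 μM final (from 10 or 20 mM DMSO stocks) was incubated with 0.5 mg/mL pooled human or mouse liver microsomes. The mix held 1.3 mM NADP and 3.3 mM MgCl₂ in 0.1 M PBS pH 7.4, and the reaction was started with 1 U/mL G6PD. Incubation was at 37 °C with shaking, and samples were quenched with cold acetonitrile at 0, 10, 20, 30 and 60 min.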

[5] = system: Plasmodium falciparum; assay: Antimalarial activity against […] of Plasmodium falciparum W2 after for 3 days by microdilution technique; format: functional, organism-based; settings: W2, 72 h; procedure, shortened: as §1
[6] = Metabolic stability of the compound in human liver microsomes assessed as half life at 1 uM by LC-MS analysis; format: ADME, Microsome; procedure, shortened: as §2
[7] = system: Plasmodium berghei; assay: Antimalarial activity against Plasmodium berghei in exoerythrocytic mouse model assessed as causal prophylaxis at 320 mg/kg/day, po administered one day before infection, on day of infection and one day post infection; format: functional, organism-based
Procedure, shortened: (§3)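 P. berghei sporozoite exoerythrocytic mouse model. Compound was ground and suspended in hydroxyethylcellulose plus Tween 80, then given po at several dose levels once daily: the day before, 4 h before, and the day after sporozoite inoculation. Mice alive on day 31 with no parasites in any blood film were scored as protected.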

[8] = system: Plasmodium berghei; assay: Antimalarial activity against Plasmodium berghei in exoerythrocytic mouse model assessed as causal prophylaxis at 160 mg/kg/day, po administered one day before infection, on day of infection and one day post infection; format: functional, organism-based; procedure, shortened: as §3
[9] = system: Mus musculus; assay: Toxicity against exoerythrocytic mouse model assessed as reduction in body weight at 320 mg/kg/day, po administered one day before infection, on day of infection and one day post infection measured up to 31 days; format: organism-based; set-up: route oral; settings: in vivo, 744 h
[10] = system: Mus musculus; assay: Toxicity in exoerythrocytic mouse model assessed as reduction in body weight at 160 mg/kg/day, po administered one day before infection, on day of infection and one day post infection measured on day 31; format: organism-based; set-up: route oral; settings: in vivo
[11] = system: Plasmodium cynomolgi; assay: Antimalarial activity against sporozoites stage of Plasmodium cynomolgi infected in Rhesus monkey assessed as delay in patency at 1.78 mg/kg/day, po administered one day before infection, on day of infection and one day post infection; format: functional
Procedure, shortened: (§4)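 Causal prophylaxis test in Rhesus monkeys inoculated with P. cynomolgi sporozoites, two monkeys per group. Drug was given orally on days −1, 0 and +1 relative to inoculation. Patency was the first day parasites were detected in blood smears, and the delay was counted against vehicle-treated controls.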

[12] = system: Plasmodium cynomolgi; assay: Antimalarial activity against sporozoites stage of Plasmodium cynomolgi infected in Rhesus monkey assessed as delay in patency at 0.316 mg/kg/day, po administered one day before infection, on day of infection and one day post infection; format: functional; procedure, shortened: as §4
[13] = system: Plasmodium cynomolgi; assay: Antimalarial activity against sporozoites stage of Plasmodium cynomolgi infected in Rhesus monkey assessed as delay in patency at 50 mg/kg/day, po administered one day before infection, on day of infection and one day post infection; format: functional; procedure, shortened: as §4

| IC50 [1] | IC50 [2] | half-life at 1 µM [3] | half-life at 1 µM [4] | IC50 [5] | half-life at 1 µM [6] | SMILES | Activity [7] | Activity [8] | Activity [9] | Activity [10] | Time [11] | Time [12] | Time [13] |
| --- | --- | --- | --- | --- | --- | --- | --- | --- | --- | --- | --- | --- | --- |
| 1.2 µg/mL (≈ 3.82 µM) | 1.4 µg/mL (≈ 4.46 µM) | 36.3 min | > 60 min | 0.7 µg/mL (≈ 2.23 µM) | > 60 min | CC(C)N1CCN=C1/N=C(\N)Nc1ccc(Cl)c(Cl)c1 | – | – | – | – | – | – | – |
| – | 1.1 µg/mL (≈ 2.99 µM) | – | 18.2 min | 1 µg/mL (≈ 2.72 µM) | 40.4 min | CC(C)n1ccnc1/N=C(/Nc1ccc(Cl)c(Cl)c1)NC(C)(C)C | inactive | inactive | – | – | – | – | – |
| 0.2 µg/mL (≈ 0.446 µM) | 0.3 µg/mL (≈ 0.669 µM) | – | > 60 min | 0.2 µg/mL (≈ 0.446 µM) | > 60 min | CC(C)N1CCN=C1/N=C(/Nc1ccc(Cl)c(Cl)c1)NC12CC3CC(CC(C3)C1)C2 | – | – | – | – | – | – | – |
| > 5 µg/mL | > 5 µg/mL | – | > 60 min | > 5 µg/mL | > 60 min | CC(C)n1ccnc1/N=C(/NC(=O)C(C)(C)C)Nc1ccc(Cl)c(Cl)c1 | inactive | inactive | – | – | – | – | – |
| 0.3 µg/mL (≈ 0.785 µM) | 0.4 µg/mL (≈ 1.05 µM) | – | 21.5 min | 0.2 µg/mL (≈ 0.523 µM) | > 60 min | CC(C)N1CCN=C1/N=C(/Nc1ccc(Cl)c(Cl)c1)N1CCCCC1 | – | – | Toxic | Toxic | – | – | – |
| 0.9 µg/mL (≈ 2.44 µM) | 1.4 µg/mL (≈ 3.8 µM) | – | 9 min | 0.4 µg/mL (≈ 1.09 µM) | 48 min | CC(C)N/C(=N\c1nccn1C(C)(C)C)Nc1ccc(Cl)c(Cl)c1 | – | – | Toxic | Toxic | – | – | – |
| – | – | – | – | – | – | COc1cc(NC(C)CCCN)c2ncccc2c1 (stereo not drawn) [PRIMAQUINE] | – | – | – | – | 5 days | – | – |
| – | 0.8 µg/mL (≈ 2.02 µM) | – | 11.7 min | 0.8 µg/mL (≈ 2.02 µM) | 12.1 min | CC(C)(C)Cn1ccnc1/N=C(/Nc1ccc(Cl)c(Cl)c1)NC(C)(C)C | inactive | inactive | – | – | – | – | – |
| 0.3 µg/mL (≈ 0.789 µM) | 0.5 µg/mL (≈ 1.31 µM) | 7.8 min | 19.7 min | 0.3 µg/mL (≈ 0.789 µM) | 27 min | CC(C)n1ccnc1/N=C(/Nc1ccc(Cl)c(Cl)c1)N1CCCCC1 | inactive | inactive | – | – | – | – | – |
| 1.2 µg/mL (≈ 3.68 µM) | 1.6 µg/mL (≈ 4.9 µM) | 45 min | 48 min | 0.4 µg/mL (≈ 1.23 µM) | > 60 min | CC(C)(C)n1ccnc1/N=C(\N)Nc1ccc(Cl)c(Cl)c1 | inactive | inactive | – | – | – | – | – |
| > 5 µg/mL | > 5 µg/mL | – | > 60 min | > 5 µg/mL | > 60 min | CC(C)n1ccnc1/N=C(/NC(=O)OC(C)(C)C)Nc1ccc(Cl)c(Cl)c1 | – | – | – | – | – | – | – |
| > 5 µg/mL | > 5 µg/mL | – | 37.6 min | 0.6 µg/mL (≈ 1.92 µM) | > 60 min | CC(C)N/C(=N\c1ncc[nH]1)Nc1ccc(Cl)c(Cl)c1 | – | – | Toxic | Toxic | – | – | – |
| > 5 µg/mL | > 5 µg/mL | – | 12.5 min | > 5 µg/mL | 26 min | CCC(CC)C(=O)N/C(=N/c1nccn1C(C)(C)C)Nc1ccc(Cl)c(Cl)c1 | – | inactive | – | – | – | – | – |
| 2.5 µg/mL (≈ 9.26 µM) | 0.5 µg/mL (≈ 1.85 µM) | – | 23.6 min | 1.4 µg/mL (≈ 5.18 µM) | 42.5 min | N/C(=N\c1ncc[nH]1)Nc1ccc(Cl)c(Cl)c1 | inactive | inactive | – | – | – | – | – |
| > 2 µg/mL | > 2 µg/mL | – | 11 min | > 2 µg/mL | 19.7 min | CC(C)C(=O)N/C(=N/c1nccn1Cc1ccccc1)Nc1ccc(Cl)c(Cl)c1 | inactive | inactive | – | – | – | – | – |
| 2.5 µg/mL (≈ 6.21 µM) | 1.3 µg/mL (≈ 3.23 µM) | – | 18 min | 1.6 µg/mL (≈ 3.98 µM) | 16 min | CC(C)N/C(=N\c1nccn1Cc1ccccc1)Nc1ccc(Cl)c(Cl)c1 | inactive | inactive | – | – | – | – | – |
| > 2 µg/mL | > 2 µg/mL | – | 37 min | > 2 µg/mL | > 60 min | N/C(=N\c1nccn1Cc1ccccc1)Nc1ccc(Cl)c(Cl)c1 | inactive | inactive | – | – | – | – | – |
| 2.9 µg/mL (≈ 7.07 µM) | 1 µg/mL (≈ 2.44 µM) | – | > 60 min | 0.3 µg/mL (≈ 0.731 µM) | > 60 min | CCC(CC)C(=O)N/C(=N/c1nccn1C(C)C)Nc1ccc(Cl)c(Cl)c1 | inactive | inactive | – | – | – | – | – |
| 0.7 µg/mL (≈ 1.96 µM) | 0.5 µg/mL (≈ 1.4 µM) | – | 13.6 min | 0.4 µg/mL (≈ 1.12 µM) | 50.7 min | CC(C)N/C(=N\C1=NCCN1C(C)C)Nc1ccc(Cl)c(Cl)c1 | – | inactive | Toxic | Toxic | – | – | – |
| – | 1.1 µg/mL (≈ 2.88 µM) | – | – | 1.5 µg/mL (≈ 3.92 µM) | 20.3 min | CC(C)N/C(=N\c1nccn1CC(C)(C)C)Nc1ccc(Cl)c(Cl)c1 | inactive | inactive | – | – | – | – | – |
| – | – | – | – | – | – | COc1cc(C)c2c(Oc3cccc(C(F)(F)F)c3)c(OC)cc(NC(C)CCCN)c2n1 (stereo not drawn) [TAFENOQUINE] | – | – | – | – | – | 2 days | – |
| 2.4 µg/mL (≈ 6.77 µM) | 2.6 µg/mL (≈ 7.34 µM) | 7.8 min | 5.9 min | 0.8 µg/mL (≈ 2.26 µM) | 22.5 min | CC(C)N/C(=N\c1nccn1C(C)C)Nc1ccc(Cl)c(Cl)c1 | – | – | – | – | – | – | 9 days |
| > 5 µg/mL | > 5 µg/mL | – | > 60 min | > 5 µg/mL | > 60 min | CC(C)(C)C(=O)N/C(=N/c1nccn1C(C)(C)C)Nc1ccc(Cl)c(Cl)c1 | – | – | – | – | – | – | – |
| 2.4 µg/mL (≈ 7.69 µM) | 2.8 µg/mL (≈ 8.97 µM) | > 60 min | 27.7 min | 0.7 µg/mL (≈ 2.24 µM) | > 60 min | CC(C)n1ccnc1/N=C(\N)Nc1ccc(Cl)c(Cl)c1 | Active | Active | – | – | – | – | – |
| – | 1.4 µg/mL (≈ 3.66 µM) | – | 10.8 min | 0.9 µg/mL (≈ 2.35 µM) | 32.9 min | CC(C)n1ccnc1/N=C(\NCC(C)(C)C)Nc1ccc(Cl)c(Cl)c1 | inactive | inactive | – | – | – | – | – |
| 2.2 µg/mL (≈ 5.75 µM) | 2.5 µg/mL (≈ 6.54 µM) | – | > 60 min | 1 µg/mL (≈ 2.62 µM) | > 60 min | CC(C)C(=O)N/C(=N/c1nccn1C(C)C)Nc1ccc(Cl)c(Cl)c1 | – | – | – | – | – | – | – |
| – | 0.4 µg/mL (≈ 1.08 µM) | – | 16.6 min | 0.4 µg/mL (≈ 1.08 µM) | > 60 min | CC(C)N1CCN=C1/N=C(/Nc1ccc(Cl)c(Cl)c1)NC(C)(C)C | – | inactive | Toxic | Toxic | – | – | – |
| > 5 µg/mL | > 5 µg/mL | – | 50.8 min | > 5 µg/mL | > 60 min | CC(C)n1ccnc1/N=C(/NC(=O)Cc1ccccc1)Nc1ccc(Cl)c(Cl)c1 | inactive | inactive | – | – | – | – | – |
